This sample holds only a part of the variants without activity.
B1: tRNA (parent)
chain: GUUCCGUUGGCGUAAUGGUAACGCGUCUCCCUCCUAAGGAGAAGACUGCGGGUUCGAGUCCCGUACGGAACG

Variants of: B1
Experiment: yeast fitness relative to wild type (ratio to wild type); higher = fitter; tRNA-Arg(CCU), competitive growth, 37 C, YPD
Method in brief: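 Gene amplicons from the start population and from each of six end populations were read by 100-nucleotide paired-end sequencing. Those end populations came from pooled Saccharomyces cerevisiae strains carrying tRNA-Arg(CCU) gene variants at the native locus, competed in YPD at 37°C for 24 hours. Fitness relative to wild type was worked out from changes in genotype frequencies. Genotypes needed ≥ 100 starting reads, and estimates < 0.5 were set to 0.5.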

Variant	yeast fitness
GUUCCGUUGGCGUAAUGGUACCGCGUCUCCCUACUAAGGAGAAGACUGCGGGUUCGAGUCUCGUACGGAACG	≤ 0.5
GUUCCGUUGGCGUAAUGGUACCGCGUCUCCGUGCUAAGGAGAAAACUGCGGGUUCGAGUCCCGUAUGGAACG	0.526
GUUCCGUUGGCGUAAUGGUACCGCGUCUCUCUCCUCAGGAGAAGACUGCGGGUUCGAGUCCCGUACGGAACG	≤ 0.5
GUUCCGUUGGCGUAAUGGUACCGCGUCUCCCUCUUAAGGAGAAGACUGUGGGUUCGAGUCCCAUACGGUACG	≤ 0.5
GUUCCGUUGGCGUAAUGGUACCGCGUCUCCCUCCUAAGGAGAAGACUGCGGGUUAGUGUCCCGUACGGAACG	0.535
GUUCCGUUGGCGUAAUGGUACCGCGUCUCCCUCCUAAGAAGAAGACUGAGGGUUCGAGUCCCGUACGGAACG	≤ 0.5
GUUCCGUUGGCGUAAUGGUACCGCGUCUCCCUCCUAAGGAGAAGACUGCGGGUUCGAGUACCGUACGGGACG	≤ 0.5
GUUCCGUUGGCGUAAUGGUACCGCGUCUCCCUCCUAAGGACAAGACUGCGGGUUCGAGUCCCGUACGGAACG	0.695
GUUCCGUUGGCGUAAUGGUACCGCGUCUCCGUCCUAAGGAGAAGACUGCGGGUUCGAGUCCCGUAUGGAACG	≤ 0.5
GUUCCGUUGGCGUAAUGGUACCAUGUCUCCUUCCUAAGGAGAAGACUGUGGGUUCGAGUCCCGUACAGAACG	≤ 0.5
GUUCCGUUGGCGUAAUGGUACCGCGUCUCCCUCUCAAGGAGAAGACUGCGGGUUCGAGUCCCGUACGGAACG	≤ 0.5
GUUCCGUUGGCGUAAUGGUACCGCGUCUCCCUCCUAAGGAGAAGACUACGGGUUUGAGUCCCGUCCGGAACG	≤ 0.5
GUUCCGUUGGCGUAAUGGUACCGCGUCUCCCUCCUAAGGAGAAGACUGCGGGUUGGUGUCCCGUACAGAACG	≤ 0.5
GUUCCGUUGGCGUAAUGGUACCGCGUCUCCCUUCUAAGGAGAAGACUGCGGGUUCGAGUCACGUACGGAACG	0.593
GUUCCGUUGGCGUAAUGGUACCGCGUCUCCCUCUUAAGGAGAAGACUGCGCGUUCGAGUCCCGUACGGAACG	≤ 0.5
GUUCCGUUGGCGUAAUGGUACCGCGUCUCUCUCCUAAGGAGAAGACUGCGGGUUCGAGUCCCGUACGGAACG	0.734
GUUCCGUUGGCGUAAUGGUACCCCGUCUCCCUCCUAAGGAGAAGACUGCGGCUUCGAGUCCCGUCCGGAACG	≤ 0.5
GUUCCGUUGGCGUAAUGGUACCGCGUCUCCCUUCUAAGGAGAAGACUGCGGGUUUGCGUCACGUACGGAACG	≤ 0.5
GUUCCGUUGGCGUAAUGGUACCGCGUCUCCCUCUUAAGGAGAAGACUGCGGGUUCGAGUCCCGUUCGGAACG	≤ 0.5
GUUCCGUUGGCGUAAUGGUACCGCGUCUCCCUCCUAAGGAGAAGACUGCGGGUUCGAGUCGCGUACGAAACG	≤ 0.5
GUUCCGUUGGCGUAAUGGUACCGCGUCUCCCUCCUAAGGAGAACACUGCGGGUUCAAGUCCCCUACGAGACG	≤ 0.5
GUUCCGUUGGCGUAAUGGUACCGCCGCUCCCUCCUAAGGAGAAGACUGCGGGUUCGAGUCCCGUACGGACCG	≤ 0.5
GUUCCGUUGGCGUAAUGGUACCGCGUCUCUCUCCUAAAGAGAAGACUGCGGGUUCGAGUCCCGUACGGAACG	≤ 0.5
GUUCCGUUGGCGUAAUGGUACCGCGUCUCCCUCCUAAGCAGUAGACUCCGGGUUCGAGUCCCGUACGGAACG	≤ 0.5
GUUCCGUUGGCGUAAUGGUACCAUGUCUCCUUCCUAAGGAGAAGACUGUGGGUUCGAGUCCCGUACGGAACG	≤ 0.5

Variant	yeast fitness
GUUCCGUUGGCGUAAUGGUACCGCGUCUCCCUGCUAUGGAGAAGACUGCGGGUUCGAGUCCCGGACGGAACG	0.617
GUUCCGUUGGCGUAAUGGUACCGCGUCUCCCUCGUAAGGAGAAGACUGCGGGUUCGAGUCCCGUACGGAACG	0.577
GUUCCGUUGGCGUAAUGGUACCUCGUCUCCCUCCUAAGGAGAAGACUGCGGGUUCGAGGCCCGUACGGAACG	≤ 0.5
GUUCCGUUGGCGUAAUGGUACCGCGUCUCCCUUCUAAGGAGAAGACUGCGGGUUCGAGUCCCGUACGGAACG	0.687
GUUCCGUUGGCGUAAUGGUACCGCGUCUCCCUCCUAAGAAGAAGACUGCGGCUUCGAGUCCUGUACGGAACG	≤ 0.5
GUUCCGUUGGCGUAAUGGUACCGCCGCUCCCUCCUAAGGAGAAGACUGCGGGUUCGAGACCCGUACGGAACG	≤ 0.5
GUUCCGUUGGCGUAAUGGUACCGCGUCUCCCUCCUAAGGAGAAGACUGUGGGUUCGAGUCCCGUACGGAACG	0.824
GUUCCGUUGGCGUAAUGGUACCGCGUCUCCCUCCUAAGGAGAAGACUGGGGGUUCGAGUCCCGUACGGAACG	0.732
GUUCCGUUGGCGUAAUGGUACCGCGUCUCCCUCCUAAGGAGAAGACUGAGGGUUCGAGUCCCGUACGGAACG	0.742
GUUCCGUUGGCGUAAUGGUACCGCGUCUCCAUGCUAAGGAGAAGAAUGCGGGUUCGAGUCCCGUACGGAACG	≤ 0.5
GUUCCGUUGGCGUAAUGGUACCGCGUCUCCUUCCUAAACAGAAGACUGGGGGUUCGAGUCCCGUACGGAACG	≤ 0.5
GUUCCGUUGGCGUAAUGGUACCGCGUCUCCCUCGUAAGGAGAUGACUGCGGGUUCGAGUCCCGUACGGAACG	≤ 0.5
GUUCCGUUGGCGUAAUGGUACCGCGUCUCCCUCCUAAGGAGAAGACUCCGGGUUCCAGUCCCGUACGGAACG	≤ 0.5
GUUCCGUUGGCGUAAUGGUACCGCGUCUCUCUCCUAAGGAGAAGACUGCGGGUUCGAGUCCAGUACGGAACG	0.644
GUUCCGUUGGCGUAAUGGUACCGCGUCUCCCUCCUAAGGAGAAGAAUGCGGGUUCGAGUCCCGUACGGAACG	0.995
GUUCCGUUGGCGUAAUGGUACCGCCGCUCCCUCCUAAGGAGAAGACUGCGGGUUCGAGACCCGUACGGACCG	0.559
GUUCCGUUGGCGUAAUGGUACCGCGUCUCCCUCCUAAGGAGAACACUGCGGGUUCGGGUCCCGUACGCAACG	0.66
GUUCCGUUGGCGUAAUGGUACCACGUCUCCCUCCUAAGGAGAAGACUGAGGGUUCGAGUCCCGUACGGAACG	≤ 0.5
GUUCCGUUGGCGUAAUGGUACCGCGUCUCCCUCCUAAGGAGAAGAUUGCGGGUUCGAGUCGCGUACGGAACG	≤ 0.5
GUUCCGUUGGCGUAAUGGUACCGCGUCUCCCUCUUAAGGAGAAGACUGCGGGUUCAAGUCCCGUACGGAACG	0.551
GUUCCGUUGGCGUAAUGGUACCGCGUCUCCCUUCUGAGAAGAAAACUGCGGGUUGGAGCCCCGUACGGAACG	≤ 0.5
GUUCCGUUGGCGUAAUGGUACCGCGUCUCCCUCCUAAGGAGAAGACUGUGGGUUCGAGUCCCGUACGGUACG	0.61
GUUCCGUUGGCGUAAUGGUACCGCGUCUCCCUCCUAAGGAGAAGACUGCGGGUUCGAGUCCUGUCCGGAACG	0.654
GUUCCGUUGGCGUAAUGGUACCGCGUCUCCAGCCUAAGGGGAAGACUGCGGGUUCGAGUCCCGUACGGAACG	≤ 0.5
GUUCCGUUGGCGUAAUGGUACCGCGUCUCCCUCCUAAGGAGAAGACUGCGGGUUUGAGUCCCGUACGGCACG	≤ 0.5

Variant	yeast fitness
GUUCCGUUGGCGUAAUGGUACCGCCUCUCCCUCCUAAGGAGAAGACUGCGGGUUCGGGUCCCGUACGGAACG	0.516
GUUCCGUUGGCGUAAUGGUACCGCGUCUCCCUCGUAAGGAGAAGAUUGCGGGUUCGAGUCCCGUACGGAACG	≤ 0.5
GUUCCGUUGGCGUAAUGGUACCGCGUCUCCCUCGUAAGGAGAAGAAUGCGGGUUCGAGUCCCGUACGGAACG	≤ 0.5
GUUCCGUUGGCGUAAUGGUACCGCGUCUCCAUCCUAAGGAGAAGACUGUGGGUUCGAGUCCCGUACGGAACG	0.734
GUUCCGUUGGCGUAAUGGUACCGCGUCUCCAUCCUAAGGAGAAGACUGCGGGUUCGAGUCCCGUCCGGAACG	≤ 0.5
GUUCCGUUGGCGUAAUGGUACCGCGUCUCCCUCGUAAGGAGAAGACUGCGGGUUCGAGUACCGUACGGAACG	≤ 0.5
GUUCCGUUGGCGUAAUGGUACCGCGUCUCCCUCCUAACGAGAACACUGCGGGUUCGAGUCCCGUACGGAACG	0.544
GUUCCGUUGGCGUAAUGGUACCGCCGCUCCCUCCUAAGGAGAAGACUGCGGGUUCGAGGCCCGUCCGGAACG	≤ 0.5
GUUCCGUUGGCGUAAUGGUACCGCGUCUCCCUCCUAACGAGAAGACUGCGGGUUCGAGUCCCCUACGGAUCG	≤ 0.5
GUUCCGUUGGCGUAAUGGUACCGCGUCUCCCUCCUAAGGAGAAGACUACGGGUUCGAGUCCCGUACGGAACG	0.854
GUUCCGUUGGCGUAAUGGUACCGCGUCUCCCUCCUAAGGAGAAGACUGCGGGUUAGAGUCCCGUACGGAACG	0.605
GUUCCGUUGGCGUAAUGGUACCGCGUCUCCCUCCUAAGGAGAAGACUGCGGGUUUGAGUCCCGUACGGAACG	0.712
GUUCCGUUGGCGUAAUGGUACCGCGUCUCCCUCCUAAGGAGAAGACUGCGGGUUGGAGUCCCGUACGGAACG	≤ 0.5
GUUCCGUUGGCGUAAUGGUACCACGUCUCCCUCCUAAGGAGAAGAGUGCGGGCUCGAGUCCCGUACGGAACG	0.698
GUUCCGUUGGCGUAAUGGUACCACGUCUCCCUCCUACGGAGAAGACUGCGGGUCCGAGUCCCGUGCGGAACG	≤ 0.5
GUUCCGUUGGCGUAAUGGUACCGCGUCUCCCUCGUAAGGACAAGACUGCGGGUUCGAGUCCCGUACCGAACG	0.653
GUUCCGUUGGCGUAAUGGUACCGCGUCUCCCUCCUAAGGAGAAAACCGCGGGUUCGAGUCCCGUACGGAACG	0.51
GUUCCGUUGGCGUAAUGGUACCGCGUCUCCCUCCUAAGGAGAAGACUGCGGGUUCGAGUCUCGUACGGAACG	0.679
GUUCCGUUGGCGUAAUGGUACCGCGUCUCCGUCCUAAGGAGAAGACUGCGGGUUCGAGUCCCGUACGGAACG	0.657
GUUCCGUUGGCGUAAUGGUACCGCGUCUCCCUCCUAAGGAGAAGAGUGCGGGUUUGAGUCCCGUACGGAACG	0.523
GUUCCGUUGGCGUAAUGGUACCGCGUCUCCCUCUUAAGGAGAAGACUGUGGGUUCGAGUCCCGUACGGUACG	0.53
GUUCCGUUGGCGUAAUGGUACCGCGUCUCCCUCCUAAGGAGAAGACUGCGGGUUCGAGUCCCGUAGGGAACG	0.609
GUUCCGUUGGCGUAAUGGUACCGCGUCUCCCUCCUAAGGAGAAGACUGCGGGUUCGAGUCCCGUAUGGAACG	0.757
GUUCCGUUGGCGUAAUGGUACCACGUCUCCCUCCUACGGAGAAGACUGCGGGUCCGAGUCCCGUACGGAACG	≤ 0.5
GUUCCGUUGGCGUAAUGGUACCGCGUCUCUGUUCUAAGGAGAAGACUGCGGGUUCGAGUCACGUACGGAACG	≤ 0.5

Source: the RNAGym collection of RNA variant scans (doi:10.1126/science.aae0568)
